{"data": "Assay results pooled from the literature", "note": "Each line is one published result; the experiments were not run side by side."}
{"SMILES": "Cc1ccc(C(CC(=O)c2ccc(Oc3ccccc3)c(O)c2)C(N)=O)cc1 (stereo not drawn)", "test": "HPLC", "quantity": "chromatographic logP", "value": 4.06}
{"SMILES": "CS(=O)(=O)CCC#N", "system": "human, plasma", "conditions": "oral, 100 mg, single dose, fasted", "quantity": "MRT", "value": "30.5 h"}
{"SMILES": "CC(C)Oc1cccc(-c2cnc(N3CCC(C(N)=O)CC3)s2)c1", "system": "male Swiss mouse, brain", "conditions": "oral, 30 mg/kg, 4 h, single dose", "quantity": "concentration", "value": "83 nM"}
{"SMILES": "N#CN1C[C@H](n2nc(-c3ccc(Oc4ccc(Cl)cn4)cc3)c(C(N)=O)c2N)CCC12CC2", "system": "human, plasma", "conditions": "oral, 600 mg, fasted", "quantity": "MRT", "value": "31.6 h"}
{"SMILES": "CC[C@H](C)[C@@H]1NC(=O)[C@@](C)(NC(=O)[C@H](CCCNC(=N)N)NC(=O)[C@H](CC(C)C)NC(=O)[C@@H](NC(=O)[C@H](CCC(N)=O)NC(=O)[C@H](CC(C)C)NC(C)=O)[C@@H](C)O)CCCC=CCCC[C@@](C)(C(=O)N[C@@H](CC(C)C)C(=O)N[C@@H](Cc2ccc3ccccc3c2)C(N)=O)NC(=O)[C@H](CCCNC(=N)N)NC(=O)[C@H](CCC(N)=O)NC1=O", "system": "male BALB/c mouse, plasma", "conditions": "intraperitoneal, 5 mg/kg", "quantity": "half-life", "value": "3.09 h"}
{"SMILES": "CC(C)(Nc1nc(-c2ccccn2)nc2ccccc12)c1ccccn1", "system": "female BALB/c mouse, plasma", "conditions": "intravenous, 1 mg/kg, 4.98 min", "quantity": "concentration", "value": "1460 ng/mL"}
{"SMILES": "O=C1NN=C(N=Cc2ccccc2O)C1=NNn1c(-c2ccccc2)nc2ccccc2c1=O", "quantity": "logP", "value": 3.68}
{"SMILES": "c1ccc(-c2nc(N3CCC(c4ccccn4)C3)c3ccccc3n2)nc1 (stereo not drawn)", "system": "female BALB/c mouse, plasma", "conditions": "oral, 50 mg/kg, 8 h", "quantity": "concentration", "value": "19.6 ng/mL"}
{"SMILES": "O=S(=O)(c1ccc(-c2ccc3nccc(Nc4ccncn4)c3c2)cc1)N1CCOCC1", "system": "female BALB/c mouse, plasma", "conditions": "intraperitoneal, 10 mg/kg, 24 h", "quantity": "concentration", "value": "0 ng/mL"}
{"SMILES": "O=C(O)C1CCN(c2ncc(-c3ccc4c(c3)OCCCO4)s2)CC1", "system": "male Swiss mouse, plasma", "conditions": "oral, 30 mg/kg, 12 h, single dose", "quantity": "concentration", "value": "1640 ng/mL"}
{"SMILES": "O=C1NN=C(N=Cc2ccc(O)cc2O)C1=NNn1c(-c2ccccc2)nc2ccccc2c1=O", "quantity": "logP", "value": 3.38}
{"SMILES": "c1cnc2ccc(Nc3nc(NC4CC4)c4nc[nH]c4n3)cc2c1", "system": "human, plasma", "conditions": "oral, 200 mg/m², patients", "quantity": "MRT(0-t)", "value": "5.7 h"}
{"SMILES": "COc1cc(O)cc(/C=C/c2ccccc2)c1", "test": "HPLC", "quantity": "chromatographic logP", "value": "> 3.14"}
{"SMILES": "O=c1c(O)c(-c2ccc(O)c(O)c2)oc2cc(O)cc(O)c12", "system": "human, plasma", "conditions": "oral, 500 mg, single dose, fasted, healthy volunteers", "quantity": "MRT(0-t)", "value": "6.84 h"}
{"SMILES": "COc1cc(/C=C/c2ccc(O)cc2)cc(OC)c1", "test": "HPLC", "quantity": "chromatographic logP", "value": "> 3.14"}
{"SMILES": "CCCN(CCC)CCc1cccc2c1CC(=O)N2", "test": "metabolic stability", "system": "dog, hepatocytes", "conditions": "1 µM", "quantity": "hepatocyte CLint", "value": "16.3 µL/min/10⁶ cells"}
{"SMILES": "CC(C)(C)c1ccc(O)c(CN(Cc2cc(C(C)(C)C)ccc2O)C2CCC(NC(N)=O)CC2)c1 (stereo not drawn)", "system": "male C57BL/6 mouse, brain", "conditions": "intraperitoneal, 5 mg/kg, single dose", "quantity": "half-life", "value": "7.1 h"}
{"SMILES": "CC(C)(O)c1ccccc1-c1ccc2[nH]c(/C=C/c3ccc(C(F)(F)F)cc3)nc2c1", "system": "male human, plasma", "conditions": "oral, 50 mg, single dose, fasted, healthy volunteers", "quantity": "MRT", "value": "99.5 h"}
{"SMILES": "O=c1nc(N2CCN(CC3CCCCC3)CC2)sc2c([N+](=O)[O-])cc(C(F)(F)F)cc12", "system": "CD-1 mouse, plasma", "conditions": "oral, 100 mg/kg, 15 min", "quantity": "concentration", "value": "2280 ng/mL"}
{"SMILES": "COc1cccc(/C=C/c2ccc(O)cc2)c1", "test": "HPLC", "quantity": "chromatographic logP", "value": "> 3.14"}
{"SMILES": "CC(C)CN(C[C@@H](O)[C@H](Cc1ccccc1)NC(=O)O[C@H]1CO[C@H]2OCC[C@H]21)S(=O)(=O)c1ccc(N)cc1", "system": "BALB/c mouse, plasma", "conditions": "intravenous, 25 mg/kg, 6 h", "quantity": "concentration", "value": "119 ng/mL"}
